From PMC3590405 (European Journal of Nuclear Medicine and Molecular Imaging, 2013)
One block for each compound: values may come before it.

Columns and labels:
[1] = cited from earlier work
[2] = Brain time-activity curves in human PET; assay type: in vivo; details: after intravenous injection
Summary of the method: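 [11C]radioligand in sterile disodium phosphate-buffered saline (pH 7.4), filtered, given as an IV bolus to control subjects and mild–moderate AD patients. Dose for the AZD2995 radioligand was 410 ± 18 MBq (620 ± 486 GBq/μmol). List-mode PET ran 93 min (38 frames), with PSF-modelled iterative reconstruction. Brain radioactivity was expressed as percent injected activity over time.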

[3] = molecular target: amyloid-β (Homo sapiens, UniProt P05067); test: Human PET, DVR by reference Logan with cerebellum as reference; assay type: in vivo; details: for DVR (mean ± SD), anterior cingulate cortex / DVR (mean ± SD), grey matter / DVR (mean ± SD), hippocampus / DVR (mean ± SD), lateral temporal cortex / DVR (mean ± SD), parietal cortex / DVR (mean ± SD), posterior cingulate cortex / DVR (mean ± SD), prefrontal cortex / DVR (mean ± SD), white matter: refLogan
Sequence of amyloid-β (P05067 672-711 limits assumed): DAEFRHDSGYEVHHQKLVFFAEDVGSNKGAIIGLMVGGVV
Summary of the method: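 IV bolus [11C]radioligands in controls and AD patients; ROIs manually drawn on 1.5-T T1 MRI, cortical ROIs restricted to segmented grey matter. Reference Logan used cerebellar cortex (white matter and vermis excluded) as reference. Six linear-phase frames: 13–45 min for AZD2995, 30–60 min for AZD2184. DVR = target/cerebellum V T. Groups compared by Mann–Whitney U (p < 0.05) and pooled-SD effect size.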

[4] = molecular target: synthetic Aβ(1-40) amyloid fibrils (Homo sapiens, UniProt P05067); test: Competition binding against [3H]PIB on Aβ; details: [3H]PIB 3 nM, Aβ(1-40) fibrils
Sequence of synthetic Aβ(1-40) amyloid fibrils (P05067 672-711): as the sequence (P05067 672-711 limits assumed) above

[5] = molecular target: Aβ(1-42) amyloid fibrils (Homo sapiens, UniProt P05067); test: Competition binding against [3H]PIB on Aβ; details: [3H]PIB 3 nM, Aβ(1-42) fibrils
Sequence of Aβ(1-42) amyloid fibrils (P05067 672-713): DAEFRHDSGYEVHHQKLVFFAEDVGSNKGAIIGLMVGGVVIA

[6] = system: amyloid-β plaques and neurofibrillary tangles; details: AD patients; cited from earlier work
[7] = system: amyloid-β plaques; test: In vitro autoradiography on human AD brain sections; assay type: binding; details: white matter
Summary of the method: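 Cryo-cut 10 μm post-mortem AD cortical sections preincubated in 50 mM Tris (pH 7.4) at room temperature, then 30 min with 3 nM [3H]ligand in Tris buffer. Optical densities (digital light units/mm²) read in grey and white matter ROIs. Subcortical white matter signal taken as nonspecific binding. Signal-to-noise = (grey − white)/white.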

[8] = AD patients vs control subjects, DVR
[9] = read-out: IC50, inhibition of [3H]PIB binding

SMILES: CNc1ccc(-c2nc3ccc(O)cc3s2)cn1 [AZD2184]
- logD [1]: 1.8

- time to peak of total radioactivity in brain [2]: at the same time
- radioactivity in the brain at peak ([2]; % of injected radioactivity): 3.0–3.5%
- Effect size, anterior cingulate cortex [3, 8]: 8.52
- Effect size, grey matter [3, 8]: 4.89
- Effect size, hippocampus [3, 8]: 1.73
- Effect size, lateral temporal cortex [3, 8]: 5.00
- Effect size, parietal cortex [3, 8]: 5.26
- Effect size, posterior cingulate cortex [3, 8]: 6.34
- Effect size, prefrontal cortex [3, 8]: 5.82
- Effect size, white matter [3, 8]: 2.67
- DVR (mean ± SD), anterior cingulate cortex ([3]; AD patients): 1.97 ± 0.15
- DVR (mean ± SD), grey matter ([3]; AD patients): 1.72 ± 0.17
- DVR (mean ± SD), hippocampus ([3]; AD patients): 1.11 ± 0.10
- DVR (mean ± SD), lateral temporal cortex ([3]; AD patients): 1.94 ± 0.22
- DVR (mean ± SD), parietal cortex ([3]; AD patients): 2.07 ± 0.25
- DVR (mean ± SD), posterior cingulate cortex ([3]; AD patients): 2.10 ± 0.18
- DVR (mean ± SD), prefrontal cortex ([3]; AD patients): 2.13 ± 0.23
- DVR (mean ± SD), white matter ([3]; AD patients): 1.25 ± 0.05
- DVR (mean ± SD), anterior cingulate cortex ([3]; control subjects): 0.92 ± 0.02
- DVR (mean ± SD), grey matter ([3]; control subjects): 1.05 ± 0.05
- DVR (mean ± SD), hippocampus ([3]; control subjects): 0.95 ± 0.08
- DVR (mean ± SD), lateral temporal cortex ([3]; control subjects): 1.03 ± 0.05
- DVR (mean ± SD), parietal cortex ([3]; control subjects): 1.04 ± 0.04
- DVR (mean ± SD), posterior cingulate cortex ([3]; control subjects): 1.17 ± 0.02
- DVR (mean ± SD), prefrontal cortex ([3]; control subjects): 1.04 ± 0.04
- DVR (mean ± SD), white matter ([3]; control subjects): 1.08 ± 0.13
SMILES: [11CH3]Nc1ccc(-c2nc3ccc(O)cc3s2)cn1 [[^11C]AZD2184]

- pIC50, inhibition of [3H]PIB binding [4]: 6.77 ± 0.02
- IC50 [4, 9]: 0.17 µM
- pIC50, inhibition of [3H]PIB binding [5]: 6.69 ± 0.05
- IC50 [5, 9]: 0.204 µM
SMILES: CNc1ccc(-c2nc3ccc(O)cc3o2)cn1 [AZD2995]
- logD [1]: 1.3

SMILES: CC(=C(C#N)C#N)c1ccc2cc(N(C)CC[18F])ccc2c1 [[^18F]FDDNP]
- specific binding signal compared to other amyloid radioligands [6]: ninefold lower

- nonspecific binding and background, rank order [7]: highest
SMILES: [3H]C([3H])([3H])Nc1ccc(-c2nc3ccc(O)cc3s2)cc1 [[^3H]PIB]
